ChEMBL document CHEMBL4842312, “Phenoxazine nucleoside derivatives with a multiple activity against RNA and DNA viruses” (Eur J Med Chem, 2021)
Values after ≈ are worked out from the molar mass of the structure shown.

How the values were obtained:
Human betaherpesvirus 5 [1] = assay: Antiviral activity against cytomegalovirus infected in HEL cells assessed as reduction in viral plaque formation; type: functional
Procedure, shortened: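 Confluent HEL cultures infected with 20 PFU of CMV (AD-169 or Davis), 2 h adsorption, inoculum removed, then compounds added at varying concentrations from 100 μM. Plaques scored once complete in untreated infected controls.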

Human alphaherpesvirus 1 = assay: Antiviral activity against Herpes simplex virus 1 infected in HEL cells assessed as reduction in viral plaque formation; type: functional
Procedure, shortened: (§1)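 Confluent HEL cultures received 100 CCID50 or 20 PFU of virus, with 2 h adsorption before inoculum removal. Cells were then incubated with compound from 100 μM downward. Cytopathicity or plaques were scored once untreated infected controls reached completion.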

Human alphaherpesvirus 3 [2] = assay: Antiviral activity against Varicella zoster virus infected in HEL cells assessed as reduction in viral plaque formation; type: functional; procedure, shortened: as §1
Human alphaherpesvirus 2 = assay: Antiviral activity against Herpes simplex virus 2 infected in HEL cells assessed as reduction in viral plaque formation; type: functional; procedure, shortened: as §1
[3] = tested on: Tick-borne encephalitis virus; assay: Antiviral activity against Tick-borne encephalitis virus infected in PEK cells assessed as reduction in viral plaque formation incubated for 1 hr by Reed-Muench method; type: functional, organism-based
SARS-CoV-2 = assay: Antiviral activity against SARS COV-2 infected in monkey vero cells assessed as reduction in virus-induced cytopathic effect preincubated with virus for 1 hr followed by cell infection and measured after 5 days by microscopic analysis; type: functional, organism-based; details: Severe acute respiratory syndrome coronavirus 2, Vero
[4] = tested on: Respiratory syncytial virus; assay: Antiviral activity against Respiratory syncytial virus assessed as reduction in virus-induced cytopathic effect by MTS assay; type: functional, organism-based; details: human respiratory syncytial virus
Human betaherpesvirus 5 [5] = assay: Antiviral activity against Human cytomegalovirus AD169; type: functional, organism-based; details: Human betaherpesvirus 5, AD169; procedure, shortened: as §1
HEp-2 = assay: Cytotoxicity in human Hep2 cells assessed as reduction in cell viability measured after 3 days by beckman coulter counting method; type: functional; details: HEp-2, 72 h, time 3 day
Procedure, shortened: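 Hep2 cells seeded at 5 × 10³ cells/well and allowed to grow 24 h, then exposed to compound dilutions starting at 100 μM for 3 days at 37 °C. Cell number measured by Coulter counter.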

Human alphaherpesvirus 3 [6] = assay: Antiviral activity against thymidine kinase positive Varicella zoster virus; type: functional, organism-based; procedure, shortened: as §1
HEL = assay: Cytotoxicity against human HEL cells assessed as reduction in cell viability measured after 3 days by beckman coulter counting method; type: cell-based; details: 72 h, time 3 day
Procedure, shortened: (§2)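 Cells were seeded at 5 × 10³/well, grown 24 h, then exposed to compound from 100 μM downward for 3 days at 37 °C. Cell number was counted with a Coulter counter.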

[7] = (§3) Cytotoxicity in African green monkey Vero cells assessed as reduction in cell viability measured after 5 days by resazurin dye based assay; details: chlorocebus sabaeus, Vero cells; time 5 day
Procedure, shortened: (§4)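 Cells (about 10⁵/well, 5% FBS) were added to two-fold compound dilutions (eight concentrations from 100 μM; DMSO control) and held 5 days at 36.5 °C in CO2. Medium was then replaced with resazurin (25 μg/mL) for 4 h and stopped with SDS. Fluorescence was read at Ex 525 / Em 580–640 nm, with background wells without resazurin subtracted. Done in two replicates; CC50 calculated.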

[8] = Selectivity index, ratio of CC50 for human Hep2 cells to EC50 for Respiratory syncytial virus; type: toxicity; details: read-out: Ratio CC50/EC50
[9] = (§5) Cytotoxicity in dog MDCK cells assessed as reduction in cell viability measured after 3 days by beckman coulter counting method; type: cell-based, Canis lupus familiaris; details: MDCK cells, time 3 day; procedure, shortened: as §2
Human alphaherpesvirus 3 [10] = assay: Antiviral activity against thymidine kinase deficient Varicella zoster virus; type: functional, organism-based; procedure, shortened: as §1
Human betaherpesvirus 5 [11] = assay: Antiviral activity against Human cytomegalovirus Davis; type: functional, organism-based; details: Human betaherpesvirus 5, Davis; procedure, shortened: as §1
[12] = Selectivity index, ratio of CC50 for human HEL cells to EC50 for antiviral activity against thymidine kinase positive Varicella zoster virus; type: toxicity; details: read-out: Ratio CC50/EC50
Chikungunya virus = assay: Antiviral activity against Chikungunya virus infected in African green monkey Vero cells assessed as reduction in virus plaque formation preincubated with virus for 1 hr followed by cell infection and measured after 1 hr by crystal violet staining based assay; type: functional, organism-based
[13] = Selectivity index, ratio of CC50 for human HEL cells to EC50 for Antiviral activity against Human cytomegalovirus Davis; type: toxicity; details: read-out: Ratio CC50/EC50
Powassan virus = assay: Antiviral activity against Powassan virus infected in pig PEK cells assessed as reduction in virus plaque formation preincubated with virus for 1 hr followed by cell infection and measured after 1 hr by crystal violet staining based assay; type: functional, organism-based
[14] = Selectivity index, ratio of CC50 for human HEL cells to EC50 for antiviral activity against thymidine kinase deficient Varicella zoster virus; type: toxicity; details: read-out: Ratio CC50/EC50
[15] = Cytotoxicity in pig PEK cells assessed as reduction in cell viability measured after 5 days by resazurin dye based assay; set-up: species or system Sus scrofa, Kidney; details: 120 h, time 5 day; procedure, shortened: as §4
Vero = assay: as §3; details: chlorocebus sabaeus, vero, 120 h; time 5 day; procedure, shortened: as §4
[16] = Selectivity index, ratio of CC50 for pig PEK cells to EC50 for Antiviral activity against Powassan virus infected in pig PEK cells; type: toxicity, cell-based; details: read-out: Ratio CC50/EC50
Influenza A virus = assay: Antiviral activity against Influenza A virus (H1N1) infected in MDCK cells assessed as reduction in cytopathic effect preincubated with cells for 1 hrs followed by viral addition and measured after 24 hrs by Reed-Muench method; type: functional, organism-based
Procedure, shortened: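 MDCK monolayers were pre-incubated 1 h at 37 °C with 3-fold compound dilutions (from 2 mg/mL DMSO stock), then infected at MOI 1 for 24 h. Supernatant yield was titrated by 10-fold dilutions on fresh MDCK for 72 h. Titre was read by hemagglutination with 1% chicken erythrocytes and calculated by Reed-Muench as TID50 per 100 μL.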

MDCK = assay: as §5; type: cell-based, Canis lupus familiaris; details: mdck, 72 h, time 3 day; procedure, shortened: as §2
[17] = Selectivity index, ratio of CC50 for African green monkey Vero cells to EC50 for Antiviral activity against Chikungunya virus infected in African green monkey Vero cells; type: toxicity; details: read-out: Ratio CC50/EC50
[18] = Selectivity index, ratio of CC50 for human HEL cells to EC50 for Antiviral activity against Human cytomegalovirus AD169; type: toxicity; details: read-out: Ratio CC50/EC50
[19] = tested on: Tick-borne encephalitis virus; assay: Antiviral activity against Tick-borne encephalitis virus infected in pig PEK cells assessed as reduction in virus plaque formation preincubated with virus for 1 hr followed by cell infection and measured after 1 hr by crystal violet staining based assay; type: functional, organism-based
[20] = Selectivity index, ratio of CC50 for pig PEK cells to EC50 for Antiviral activity against Tick-borne virus encephalitis infected in pig PEK cells; type: toxicity, cell-based; details: read-out: Ratio CC50/EC50
Human alphaherpesvirus 3 [21] = assay: Antiviral activity against Varicella zoster virus assessed as inhibition of viral replication; type: functional, organism-based
Human alphaherpesvirus 3 [22] = assay: Antiviral activity against wild type Varicella zoster virus infected in HEL cells assessed as reduction in viral plaque formation incubated for 2 hrs; type: functional, organism-based; details: Human alphaherpesvirus 3, HEL; procedure, shortened: as §1
Human alphaherpesvirus 3 [23] = assay: Antiviral activity against thymidine kinase deficient Varicella zoster virus infected in HEL cells assessed as reduction in viral plaque formation incubated for 2 hrs; type: functional, organism-based; details: Human alphaherpesvirus 3, HEL; procedure, shortened: as §1
[24] = tested on: Omsk hemorrhagic fever virus; assay: Antiviral activity against Omsk hemorrhagic fever virus infected in pig PEK cells assessed as reduction in virus plaque formation preincubated with virus for 1 hr followed by cell infection and measured after 1 hr by crystal violet staining based assay; type: functional, organism-based
[25] = Selectivity index, ratio of CC50 for pig PEK cells to EC50 for Antiviral activity against Omsk hemorrhagic fever virus infected in pig PEK cells; type: toxicity, cell-based; details: read-out: Ratio CC50/EC50
[26] = Selectivity index, ratio of CC50 for dog MDCK cells to EC50 for Influenza A virus (A/California/07/09(H1N1)) infected in MDCK cells; type: toxicity, cell-based; details: read-out: Ratio CC50/EC50

SMILES	EC50 (SARS-CoV-2) [µM]	EC50 [4] [µM]	EC50 (Human betaherpesvirus 5 [5]) [µM]	CC50 (HEp-2) [µM]	EC50 (Human alphaherpesvirus 3 [6]) [µM]	CC50 (HEL) [µM]	EC50 (Human alphaherpesvirus 3 [10]) [µM]	EC50 (Human betaherpesvirus 5 [11]) [µM]	selectivity ratio [13]	EC50 (Powassan virus) [µM]	CC50 [15] [µM]	CC50 (Vero) [µM]	selectivity ratio [16]	EC50 (Influenza A virus) [µM]	CC50 (MDCK) [µM]	EC50 [19] [µM]	also measured
Cc1cn2c(=O)c3ncn(COC(CO)CO)c3nc2[nH]1																	MIC (Human betaherpesvirus 5 [1]): 14.3 µM (≈ 4.19 µg/mL); MIC (Human alphaherpesvirus 1): 0.07 µM (≈ 0.0205 µg/mL); MIC (Human alphaherpesvirus 3 [2]): 14.3 µM (≈ 4.19 µg/mL); MIC (Human alphaherpesvirus 2): 0.07 µM (≈ 0.0205 µg/mL)
COc1ccc(C(OC[C@H]2O[C@@H](n3cc4c(nc3=O)Nc3ccccc3O4)C[C@@H]2O)(c2ccccc2)c2ccc(OC)cc2)cc1																	EC50 [3]: 0.4 µM
O=c1nc2c(cn1[C@H]1C=C[C@@H](O)C1)Oc1ccccc1N2	> 100	11	> 20	80	> 100	> 100	64.4	> 100									CC50 at 120 h [7]: > 100 µM; selectivity ratio [8]: 7; CC50 at 72 h [9]: > 100 µM
Cc1cn2c(=O)c3ncn(COCCO)c3nc2[nH]1																	MIC (Human alphaherpesvirus 1): 1.52 µM (≈ 0.4 µg/mL); MIC (Human alphaherpesvirus 2): 1.52 µM (≈ 0.4 µg/mL)
CCCCCCCCOc1ccc2c(c1)Nc1nc(=O)n([C@H]3C[C@H](O)[C@@H](CO)O3)cc1O2	> 100	> 100	54.7	> 100	0.42	> 100	15.9	42.3	> 2	1.5	> 100	> 100	> 66	82	> 100	2.8	selectivity ratio [12]: > 238; EC50 (Chikungunya virus): 2.5 µM; selectivity ratio [14]: > 6; selectivity ratio [17]: > 40; selectivity ratio [18]: > 2; selectivity ratio [20]: > 35
O=c1[nH]c(=O)n([C@H]2C[C@H](O)[C@@H](CO)O2)cc1/C=C/Br [BRIVUDINE]					0.034	> 300	0.42										EC50 (Human alphaherpesvirus 3 [21]): 3.4 µM
O=c1nc2c(cn1[C@H]1C[C@H](O)[C@@H](CO)O1)Oc1ccccc1N2																	EC50 (Human alphaherpesvirus 3 [22]): 0.06 µM; EC50 (Human alphaherpesvirus 3 [23]): 10 µM
COc1ccc(C(OCCOCn2cc3c(nc2=O)N(C)c2ccccc2O3)(c2ccccc2)c2ccc(OC)cc2)cc1	> 100	> 100	48.9	> 100	> 20	> 100	> 20	44.7	> 2	8	> 100	> 100	> 12	79	> 100	16	EC50 (Chikungunya virus): 6.1 µM; EC50 [24]: 3.1 µM; selectivity ratio [25]: > 32; selectivity ratio [17]: > 16; selectivity ratio [18]: > 2; selectivity ratio [20]: > 6
CCCCCCCCCCOc1ccc2c(c1)Nc1nc(=O)n([C@H]3C[C@H](O)[C@@H](CO)O3)cc1O2	> 100	> 100	> 100	> 100	0.68	50.3	15.2	10.4	5	4.4	> 100	> 100	> 22	3.4	> 100	40	selectivity ratio [14]: 3; selectivity ratio [26]: > 29
